Results reported in ChEMBL document CHEMBL4689842, “EUbOPEN Chemogenomics Library wave 1” (2021).

Tested on: HEK-293T
Assay: Multiplex assay against HEK293T;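 as to Population Tubulin-Different-Phenotype (%): share of the cells with healthy nuclei that show this phenotype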
Assay type: toxicity, cell-based
Settings: human
Method in brief: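 At seeding, live cells were stained with Hoechst33342, BioTracker Green Microtubule Cytoskeleton Dye, MitoTracker Red and Annexin V Alexa Fluor 680. After compound addition they were imaged on a CQ1 microscope at 37°C and 5% CO2, and CellPathfinder machine-learning gating sorted them into Hoechst high-intensity objects or normal cells, with normal cells further split into healthy, pyknosed or fragmented nuclei and pyknosed cells into mitotic or apoptotic. Tubulin, mitochondrial-mass and membrane-permeability phenotypes are given as per cents of cells with healthy nuclei.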

[1] = 12 h, 1 µM, compound concentration 1 uM, replicate 1
[2] = 12 h, 1 µM, compound concentration 1 uM, replicate 2
[3] = 12 h, 10 µM, compound concentration 10 uM, replicate 1
[4] = 12 h, 10 µM, compound concentration 10 uM, replicate 2
[5] = 24 h, 1 µM, compound concentration 1 uM, replicate 1
[6] = 24 h, 1 µM, compound concentration 1 uM, replicate 2
[7] = 24 h, 10 µM, compound concentration 10 uM, replicate 1
[8] = 24 h, 10 µM, compound concentration 10 uM, replicate 2

CCOC(=O)CCNc1cc(N2CCc3ccccc3CC2)nc(-c2ccccn2)n1
Population Apoptotic (%) [1]: 15% | Population Fragmented Nuclei (%) [1]: 15% | Population Healthy Nuclei (%) [1]: 66% | Population Hoechst High Intensity Objects (%) [1]: 9% | Population Membrane Permeable-Phenotype (%) [1]: 4% | Population Mitochondria Different-Phenotype (%) [1]: 3% | Population Mitotic Cells (%) [1]: 84% | Population Normal (%) [1]: 90% | Population Pyknosed Nuclei (%) [1]: 17% | Population Tubulin-Different-Phenotype (%) [1]: 4% | Total Cell Count [1]: 720 | Population Apoptotic (%) [2]: 8% | Population Fragmented Nuclei (%) [2]: 8% | Population Healthy Nuclei (%) [2]: 86% | Population Hoechst High Intensity Objects (%) [2]: 1% | Population Membrane Permeable-Phenotype (%) [2]: 1% | Population Mitochondria Different-Phenotype (%) [2]: 8% | Population Mitotic Cells (%) [2]: 91% | Population Normal (%) [2]: 98% | Population Pyknosed Nuclei (%) [2]: 4% | Population Tubulin-Different-Phenotype (%) [2]: 5% | Total Cell Count [2]: 1753 | Population Apoptotic (%) [3]: 22% | Population Fragmented Nuclei (%) [3]: 13% | Population Healthy Nuclei (%) [3]: 54% | Population Hoechst High Intensity Objects (%) [3]: 16% | Population Membrane Permeable-Phenotype (%) [3]: 4% | Population Mitochondria Different-Phenotype (%) [3]: 27% | Population Mitotic Cells (%) [3]: 77% | Population Normal (%) [3]: 83% | Population Pyknosed Nuclei (%) [3]: 32% | Population Tubulin-Different-Phenotype (%) [3]: 31% | Total Cell Count [3]: 622 | Population Apoptotic (%) [4]: 26% | Population Fragmented Nuclei (%) [4]: 3% | Population Healthy Nuclei (%) [4]: 87% | Population Hoechst High Intensity Objects (%) [4]: 4% | Population Membrane Permeable-Phenotype (%) [4]: 2% | Population Mitochondria Different-Phenotype (%) [4]: 43% | Population Mitotic Cells (%) [4]: 73% | Population Normal (%) [4]: 95% | Population Pyknosed Nuclei (%) [4]: 8% | Population Tubulin-Different-Phenotype (%) [4]: 56% | Total Cell Count [4]: 1158 | Population Apoptotic (%) [5]: 20% | Population Fragmented Nuclei (%) [5]: 12% | Population Healthy Nuclei (%) [5]: 79% | Population Hoechst High Intensity Objects (%) [5]: 4% | Population Mitochondria Different-Phenotype (%) [5]: 2% | Population Mitotic Cells (%) [5]: 79% | Population Normal (%) [5]: 95% | Population Pyknosed Nuclei (%) [5]: 8% | Population Tubulin-Different-Phenotype (%) [5]: 7% | Total Cell Count [5]: 821 | Population Apoptotic (%) [6]: 1% | Population Fragmented Nuclei (%) [6]: 23% | Population Healthy Nuclei (%) [6]: 73% | Population Hoechst High Intensity Objects (%) [6]: 2% | Population Membrane Permeable-Phenotype (%) [6]: 5% | Population Mitochondria Different-Phenotype (%) [6]: 1% | Population Mitotic Cells (%) [6]: 98% | Population Normal (%) [6]: 97% | Population Pyknosed Nuclei (%) [6]: 2% | Population Tubulin-Different-Phenotype (%) [6]: 6% | Total Cell Count [6]: 2917 | Population Apoptotic (%) [7]: 40% | Population Fragmented Nuclei (%) [7]: 14% | Population Healthy Nuclei (%) [7]: 46% | Population Hoechst High Intensity Objects (%) [7]: 18% | Population Membrane Permeable-Phenotype (%) [7]: 4% | Population Mitochondria Different-Phenotype (%) [7]: 54% | Population Mitotic Cells (%) [7]: 59% | Population Normal (%) [7]: 81% | Population Pyknosed Nuclei (%) [7]: 38% | Population Tubulin-Different-Phenotype (%) [7]: 47% | Total Cell Count [7]: 535 | Population Apoptotic (%) [8]: 29% | Population Fragmented Nuclei (%) [8]: 4% | Population Healthy Nuclei (%) [8]: 83% | Population Hoechst High Intensity Objects (%) [8]: 8% | Population Membrane Permeable-Phenotype (%) [8]: 2% | Population Mitochondria Different-Phenotype (%) [8]: 50% | Population Mitotic Cells (%) [8]: 70% | Population Normal (%) [8]: 91% | Population Pyknosed Nuclei (%) [8]: 12% | Population Tubulin-Different-Phenotype (%) [8]: 65% | Total Cell Count [8]: 1034
